# In ChEMBL document CHEMBL2157922, “Synthesis and antifungal activity of diverse C-2 pyridinyl and pyridinylvinyl substituted quinolines” (2012):
# Assays:
# [1] = system: Candida albicans; assay: Antifungal activity against Candida albicans ATCC 10231 after 48 hrs by broth microdilution technique; assay type: functional; conditions: ATCC 10231, 48 h
# Procedure, shortened: (§1)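 Yeasts were tested by CLSI broth microdilution in RPMI-1640 buffered to pH 7.0 with MOPS, with compound from 250 down to 0.98 in DMSO stocks. Trays were held at 30 °C in a moist, dark chamber. MIC100, the lowest concentration giving total visual inhibition against the growth control, was read by eye at 48 h.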
# [2] = system: Cryptococcus neoformans; assay: Antifungal activity against Cryptococcus neoformans ATCC 32264 at 31.2 ug/ml after 48 hrs; assay type: functional; conditions: ATCC 32264, 48 h
# Procedure, shortened: (§2)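 C. neoformans was tested by 96-well RPMI-1640 microdilution, with DMSO-matched growth and sterility control wells. Plates were incubated 48 h at 30 °C in a moist, dark chamber and read at OD405. % inhibition = 100 − (CTW − SCW)/(GCW − SCW), in duplicate. For the clinical isolates, MIC80 and MIC50 are the lowest concentrations giving 80% and 50% inhibition.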
# [3] = system: Pichia kudriavzevii; assay: Antifungal activity against Candida krusei CCC 117 after 48 hrs by broth microdilution technique; assay type: functional; conditions: CCC 117, 48 h
# [4] = system: Saccharomyces cerevisiae; assay: Antifungal activity against Saccharomyces cerevisiae ATCC 9763 after 48 hrs by broth microdilution technique; assay type: functional; conditions: ATCC 9763, 48 h; procedure, shortened: as §1
# [5] = system: Cryptococcus neoformans; assay: Antifungal activity against Cryptococcus neoformans IM 00319 after 48 hrs by broth microdilution technique; assay type: functional; conditions: IM 00319, 48 h; procedure, shortened: as §2
# [6] = system: Trichophyton mentagrophytes; assay: Antifungal activity against Trichophyton mentagrophytes ATCC 9972 after 48 hrs by broth microdilution technique; assay type: functional; conditions: ATCC 9972, 48 h
# Procedure, shortened: (§3)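 Moulds and dermatophytes were run by CLSI broth microdilution in MOPS-buffered RPMI-1640 at pH 7.0. Aspergillus was incubated at 30 °C and dermatophytes at 28–30 °C, in a moist, dark chamber. MIC100, the lowest concentration with no visible growth, was read visually at a time set by growth of the control fungus.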
# [7] = system: Aspergillus fumigatus; assay: Antifungal activity against Aspergillus fumigatus ATCC 26934 after 48 hrs by broth microdilution technique; assay type: functional; conditions: ATCC 26934, 48 h; procedure, shortened: as §3
# [8] = system: Candida tropicalis; assay: Antifungal activity against Candida tropicalis CCC 131 after 48 hrs by broth microdilution technique; assay type: functional; conditions: CCC 131, 48 h
# [9] = system: Cryptococcus neoformans; assay: Antifungal activity against Cryptococcus neoformans IM 972751 after 48 hrs by broth microdilution technique; assay type: functional; conditions: IM 972751, 48 h; procedure, shortened: as §2
# [10] = system: Trichophyton rubrum; assay: Antifungal activity against Trichophyton rubrum CCC 113 after 48 hrs by broth microdilution technique; assay type: functional; conditions: CCC 113, 48 h
# [11] = system: Cryptococcus neoformans; assay: Antifungal activity against Cryptococcus neoformans IM 042074 after 48 hrs by broth microdilution technique; assay type: functional; conditions: IM 042074, 48 h; procedure, shortened: as §2
# [12] = system: Candida albicans; assay: Antifungal activity against Candida albicans CCC 127 after 48 hrs by broth microdilution technique; assay type: functional; conditions: CCC 127, 48 h
# [13] = system: Aspergillus niger; assay: Antifungal activity against Aspergillus niger ATCC 9029 after 48 hrs by broth microdilution technique; assay type: functional; conditions: ATCC 9029, 48 h; procedure, shortened: as §3
# [14] = system: Nannizzia gypsea; assay: Antifungal activity against Microsporum gypseum CCC 115 after 48 hrs by broth microdilution technique; assay type: functional; conditions: CCC 115, 48 h; procedure, shortened: as §3
# [15] = system: Nakaseomyces glabratus; assay: Antifungal activity against Candida glabrata CCC 115 after 48 hrs by broth microdilution technique; assay type: functional; conditions: CCC 115, 48 h
# [16] = system: Candida albicans; assay: Antifungal activity against Candida albicans CCC 130 after 24 hrs by broth microdilution technique; conditions: CCC 130, 24 h
# [17] = system: Cryptococcus neoformans; assay: Antifungal activity against Cryptococcus neoformans ATCC 32264 after 48 hrs by broth microdilution technique; assay type: functional; conditions: ATCC 32264, 48 h; procedure, shortened: as §1
# [18] = system: Candida albicans; assay: Antifungal activity against Candida albicans CCC 130 after 48 hrs by broth microdilution technique; assay type: functional; conditions: CCC 130, 48 h
# [19] = system: Candida albicans; assay: Antifungal activity against Candida albicans CCC 126 after 48 hrs by broth microdilution technique; assay type: functional; conditions: CCC 126, 48 h
# [20] = system: Candida parapsilosis; assay: Antifungal activity against Candida parapsilosis CCC 124 after 48 hrs by broth microdilution technique; assay type: functional; conditions: Lodderomyces parapsilosis, CCC 124, 48 h
# [21] = system: Candida albicans; assay: Antifungal activity against Candida albicans CCC 129 after 48 hrs by broth microdilution technique; assay type: functional; conditions: CCC 129, 48 h
# [22] = system: Aspergillus flavus; assay: Antifungal activity against Aspergillus flavus ATCC 9170 after 48 hrs by broth microdilution technique; assay type: functional; conditions: ATCC 9170, 48 h; procedure, shortened: as §3
# [23] = system: Candida albicans; assay: Antifungal activity against Candida albicans CCC 128 after 48 hrs by broth microdilution technique; assay type: functional; conditions: CCC 128, 48 h
# [24] = system: Cryptococcus neoformans; assay: Antifungal activity against Cryptococcus neoformans IM 983040 after 48 hrs by broth microdilution technique; assay type: functional; conditions: IM 983040, 48 h; procedure, shortened: as §2
# [25] = system: Cryptococcus neoformans; assay: Antifungal activity against Cryptococcus neoformans IM 983036 after 48 hrs by broth microdilution technique; assay type: functional; conditions: IM 983036, 48 h; procedure, shortened: as §2
# [26] = system: Candida albicans; assay: Antifungal activity against Candida albicans CCC 125 after 48 hrs by broth microdilution technique; assay type: functional; conditions: CCC 125, 48 h
# [27] = system: Cryptococcus neoformans; assay: Antifungal activity against Cryptococcus neoformans IM 972724 after 48 hrs by broth microdilution technique; assay type: functional; conditions: IM 972724, 48 h; procedure, shortened: as §2
structure (smiles),measurement,setting,value
Cc1ccc2nc(-c3ccncc3)ccc2c1,MFC,[1],250 µg/mL
same,MIC,[1],125 µg/mL
same,MIC50,[1],15.6 µg/mL
same,MIC80,[1],31.2 µg/mL
same,inhibition at 31.2 µg/mL,[2],80%
same,MIC50,[3],31.2 µg/mL
same,MIC80,[3],62.5 µg/mL
same,MFC,[4],125 µg/mL
same,MIC,[4],62 µg/mL
same,MIC50,[5],15.6 µg/mL
same,MIC80,[5],31.2 µg/mL
same,MFC,[6],62 µg/mL
same,MIC,[6],62 µg/mL
same,MFC,[7],125 µg/mL
same,MIC,[7],62 µg/mL
same,MIC50,[8],15.6 µg/mL
same,MIC80,[8],125 µg/mL
same,MIC50,[9],7.8 µg/mL
same,MIC80,[9],31.2 µg/mL
same,MFC,[10],62 µg/mL
same,MIC,[10],62 µg/mL
same,MIC50,[11],15.6 µg/mL
same,MIC80,[11],31.2 µg/mL
same,MIC50,[12],31.2 µg/mL
same,MIC80,[12],125 µg/mL
same,MFC,[13],250 µg/mL
same,MIC,[13],125 µg/mL
same,MFC,[14],62 µg/mL
same,MIC,[14],62 µg/mL
same,MIC50,[15],7.8 µg/mL
same,MIC80,[15],15.6 µg/mL
same,MIC50,[16],62.5 µg/mL
same,MFC,[17],125 µg/mL
same,MIC,[17],62 µg/mL
same,MIC50,[17],7.8 µg/mL
same,MIC80,[17],31.2 µg/mL
same,MIC80,[18],125 µg/mL
same,MIC50,[19],31.2 µg/mL
same,MIC80,[19],62.5 µg/mL
same,MIC50,[20],7.8 µg/mL
same,MIC80,[20],31.2 µg/mL
same,MIC50,[21],62.5 µg/mL
same,MIC80,[21],125 µg/mL
same,MFC,[22],125 µg/mL
same,MIC,[22],62 µg/mL
same,MIC50,[23],31.2 µg/mL
same,MIC80,[23],125 µg/mL
same,MIC50,[24],7.8 µg/mL
same,MIC80,[24],31.2 µg/mL
same,MIC50,[25],31.2 µg/mL
same,MIC80,[25],62.5 µg/mL
same,MIC50,[26],31.2 µg/mL
same,MIC80,[26],125 µg/mL
same,MIC50,[27],15.6 µg/mL
same,MIC80,[27],31.2 µg/mL
